Positions count from the first letter of the chain named. pKd: −log10 of the molar value.
What was measured:
[1] = target: T1, wild-type Kv4.2/KChIP1b channels (Rattus norvegicus, UniProt Q63881); format: cell-based
T1 sequence (Q63881 1-630): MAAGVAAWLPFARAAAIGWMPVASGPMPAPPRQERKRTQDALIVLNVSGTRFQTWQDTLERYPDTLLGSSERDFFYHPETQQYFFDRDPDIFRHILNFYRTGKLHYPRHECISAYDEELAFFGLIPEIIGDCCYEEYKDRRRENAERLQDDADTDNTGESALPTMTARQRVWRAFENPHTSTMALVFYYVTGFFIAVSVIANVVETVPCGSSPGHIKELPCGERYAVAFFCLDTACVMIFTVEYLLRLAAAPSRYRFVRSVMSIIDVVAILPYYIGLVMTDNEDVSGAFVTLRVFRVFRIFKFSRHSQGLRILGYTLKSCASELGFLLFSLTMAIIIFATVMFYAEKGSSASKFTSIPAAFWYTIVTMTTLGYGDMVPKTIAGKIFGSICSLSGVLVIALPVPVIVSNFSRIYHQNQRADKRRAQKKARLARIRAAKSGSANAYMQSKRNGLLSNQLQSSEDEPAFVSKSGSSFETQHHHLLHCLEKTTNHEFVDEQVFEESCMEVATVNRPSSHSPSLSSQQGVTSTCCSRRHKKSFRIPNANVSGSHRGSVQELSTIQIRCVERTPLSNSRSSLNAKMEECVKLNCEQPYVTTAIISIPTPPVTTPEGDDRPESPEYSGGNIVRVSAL
In short: (§1)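 Rat Kv4.2 (WT or QuikChange mutant) RNA co-injected equimolar with KChIP1b, 5–10 ng/oocyte, into Xenopus oocytes held 1–5 d at 17–19 °C. Two-electrode voltage clamp at room temperature in perfused Na/K methanesulfonate HEPES saline, pH 7.4–7.5, with P/−4 or P/−6 leak subtraction. Peak current at +40 mV (from −90 mV) after 10 min of 10 μM AA is expressed relative to pre-AA current. Mean ± SE, n = cells.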

[2] = target: T2, Kv4.2 K318Q mutant channels (co-injected with KChIP1b) (Rattus norvegicus, UniProt Q63881, K318Q); assay: Two-electrode voltage clamp, K318Q mutant Kv4.2/KChIP1b in Xenopus oocytes; format: cell-based
T2 sequence (Q63881 1-630 K318Q): T1 sequence (Q63881 1-630) with K318Q
In short: as §1

[3] = target: T3, Kv4.2 R311Q mutant channels (co-injected with KChIP1b) (Rattus norvegicus, UniProt Q63881, R311Q); assay: Two-electrode voltage clamp, R311Q mutant Kv4.2/KChIP1b in Xenopus oocytes; format: cell-based; conditions: 10 µM AA, 10 min
T3 sequence (Q63881 1-630 R311Q): T1 sequence (Q63881 1-630) with R311Q

[4] = test system: Kv1.2/Kv2.1 chimeric channel; assay: Two-electrode voltage clamp of Kv1.2/2.1 chimera K+ currents in Xenopus oocytes; format: cell-based; conditions: 10 µM AA
[5] = test system: group of mutant Kv4.2 channels (V261F, K318Q, V261F/K318Q); assay: Two-electrode voltage clamp, grouped mutant Kv4.2 channels; format: cell-based, rat; conditions: 10 µM AA
In short: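 Xenopus oocytes co-expressing rat Kv4.2 (WT or mutant) with equimolar KChIP1b were recorded by two-electrode voltage clamp at room temperature. Peak conductance was calculated as G = I/(Vm − Vh), with Vh = −100 mV, and normalized to each cell's Gmax. It was plotted against step potential without and with 10 μM AA and fit to a first-order Boltzmann function to give V1/2 and slope.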

[6] = read-out: inhibition of the peak K+ current

CCCCC/C=C\C/C=C\C/C=C\C/C=C\CCCC(=O)O [AA, arachidonic acid]
V1/2 of conductance-voltage curve with AA ([1]; 10 µM AA, WT): −13.4 mV
rightward shift in V1/2 of the conductance-voltage relationship in the presence of AA ([1]; 10 µM AA, WT): +7 mV
slope factor (k) of Boltzmann fit with AA ([1]; 10 µM AA, WT): 12.1
decrease in Kv4.2 currents ([1]; 10 µM AA, n = 3, same batch of oocytes as Kv1.2/2.1, +40 mV test potential): 30.7 ± 1.8%
pKd ([1]; fitted Kd for AA inhibition of peak current, Hill equation, nH = 1, +40 mV, 1 to 300 µM AA, WT): 4.68
inhibition at 10 µM [1, 6]: 30%
V1/2 of conductance-voltage curve with AA ([2]; 10 µM AA, K318Q): −8.6 mV
slope factor (k) of Boltzmann fit with AA ([2]; 10 µM AA, K318Q): 11.3
inhibition at 10 µM [2, 6]: 12%
inhibition of peak K+ current by AA, effect of mutation [3]: did not significantly disrupt the inhibitory effects of AA
modulation of Kv1.2/2.1 K+ currents by AA [4]: not modulated by AA
increase in current ([4]; n = 8, +110 mV test potential): 1.1 ± 2.1%
average shift in V1/2 in the presence of AA for the three mutant constructs [5]: +5.7 mV

From article PMC3667888 (Channels, 2013)
